By IC50 is commonly meant the point on the concentration scale where inhibition reaches its midpoint. A high value points to weaker potency in that assay.

Where no end group is shown, it is not given here.

5 substances from article PMC6940675 (Molecular Therapy Oncolytics, 2019) can be followed below.

Data set [1] in a line: Circular dichroism spectroscopy. The class given is physicochemical. The settings on record: CD, CDNN. The procedure, abridged:
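POPE/POPG (7:3) dried from chloroform under N2 overnight, resuspended in PBS pH 7.4 and extruded through 0.1-μm membranes to form SUVs, used within 6 h. Peptide at 0.5 mM in PBS pH 7.4, alone or with SUVs. Spectra taken at 25°C from 250–190 nm in a 0.1-mm quartz cell, 1-nm steps, 60 nm/min. Each spectrum averaged three scans and was baseline-subtracted. Helix content estimated by CDNN 2.1.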
In general terms: Circular dichroism is the unequal absorption of left and right circularly polarised light.

Data set [2] deals with MCF-10A cells. Briefly: PI and Annexin V staining, fluorescent images. The class given is cell-based, human. The settings on record: 5.0 μM. The procedure, abridged: (§1)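 MCF-7 (DMEM, 5% FBS) or MCF-10A (DMEM/F12 with horse serum, hydrocortisone, insulin, EGF, cholera toxin) seeded at 2 × 10^4 cells/well in 48-well plates and cultured 24 h. Peptide added, with PBS as negative control. After 1−3 h, Alexa Fluor 488 Annexin V (1:250 v/v) and PI (1:1,000 v/v) were added for 30 min at 37°C. Cells were then imaged by fluorescence microscopy.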

Data set [3] has as its system MCF-7 cells. Nature of the data set: PI and Annexin V staining, fluorescent images. The class given is cell-based. The note with it: 5 μM, in comparison with AP1-Z1. The gist of the method: as §1
Data set [4] concerns HUVECs. Briefly: Anti-angiogenesis assay. The class given is cell-based, human. The note with it: 10.0 μM, 10−12 h, in comparison with the blank control (PBS), one-way ANOVA, Angiogenesis Analyzer for ImageJ. The gist of the method:
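HUVECs grown in Medium 200 with low serum growth supplement at 37°C, 5% CO2. Matrigel thawed overnight at 4°C, added to μ-Slide wells and polymerised 30−60 min in a humidified incubator. HUVECs at 1 × 10^5 cells/mL were added and incubated 10−12 h at 37°C, 5% CO2, with a PBS-treated negative control. Tube formation was then imaged by fluorescence microscopy.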

The test system of data set [5] is MCF-10A cells. Nature of the data set: Apoptosis assay, flow cytometry Annexin V/PI. The class given is cell-based, human. The note with it: 5 μM, normal breast cell line. The procedure, abridged:
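MCF-10A cells, a normal breast line, grown in DMEM/F12 with 5% horse serum, hydrocortisone, insulin, EGF and cholera toxin. Seeded at 2 × 10^5 cells/mL in 6-well plates and cultured 24 h before peptide exposure; PBS served as negative control. After 1−3 h, cells were washed in cold PBS and set to 1 × 10^6 cells/mL in Annexin-binding buffer. Stained with Alexa Fluor 488 Annexin V plus PI for 10 min at room temperature. Read by flow cytometry, excitation 488 nm, emission 530 and 575 nm.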

The test system of data set [6] is MCF 7, A375 and U87 cancer cell lines. Briefly: MTT assay, comparison over three cancer cell lines. The class given is cell-based. The note with it: result in words. The procedure, abridged: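 Lines used: MCF-7 (DMEM, 5% FBS) and A375 and U87 (DMEM, 10% FBS, penicillin/streptomycin). Seeded at 5,000 cells/well and grown 24 h. Peptides were diluted from 10 mM stock in medium; PBS served as control; triplicates. After 24 h exposure, MTT was added for 4 h at 37°C. Formazan was dissolved in DMSO and OD read at 550 nm.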
(Tetrazolium assays rely on reduction of a dye to a coloured formazan, in cell work by metabolically active cells.)

Data set [7] concerns malignant melanoma cell line, A375. Briefly: MTT assay. The class given is cell-based. The settings on record: A375, 24-h incubation with peptide, triplicate, OD 550 nm. The procedure, abridged:
(§2)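 ATCC cells were maintained at 37°C, 5% CO2: U87 and A375 in DMEM with 10% FBS and 1% penicillin/streptomycin, MCF-7 in DMEM with 5% FBS. They were seeded at 5,000 cells/well and grown 24 h. Peptide came from a 10 mM stock diluted in medium; controls got PBS. MTT (5 mg/mL in PBS, pH 7.4) was added for 4 h, then formazan was dissolved in DMSO.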

The test system of data set [8] is brain glioma cell line, U87. Nature of the data set: MTT assay. The class given is cell-based. The note with it: U87, 24-h incubation with peptide, triplicate, OD 550 nm. The gist of the method: as §2
Data set [9] deals with breast cancer cell line, MCF-7. Nature of the data set: MTT assay. The class given is cell-based. The settings on record: MCF-7, 24-h incubation with peptide, triplicate, OD 550 nm. The gist of the method: as §2
Where [10] appears, read: 0.5 mM peptide in 1× PBS buffer pH 7.4, 25°C, average of three scans.

Consider FLFKLIKKAIKKLIKAFK [AP1-Z7], for which the α helix ratio is given as 16.16% in [1] (setting [10]) and 44.95% in data set [1] (0.5 mM peptide in POPE/POPG (7:3) SUVs in 1× PBS, 3:1 lipid:peptide).
As for FLFSLIKHAIKGLISAFK [AP1-Z3a], in data set [1] (setting [10]), the α helix ratio was determined as 24.28%.
Regarding FLFKLIPKAIKGLIKAFK [AP1-Z5a], in data set [2], the “apoptosis of MCF-10A cells (ANXA5/PI fluorescent images)” value is on record as “no significant change in the apoptosis”. The “apoptosis of MCF-7 cells (ANXA5/PI fluorescent images)” value in [3] is recorded as “significantly induced the apoptosis”. Also, in data set [4], the “angiogenesis (tube formation of HUVECs)” value was “significantly inhibited angiogenesis”. For the same substance, the “apoptosis of MCF-10A cells” value in data set [5] is recorded as “did not significantly promote the apoptosis”. For the same substance, in [6], the “IC50 relative to the other peptides” value was “relatively lower”.
Take FLFKLIKHAIKGLIKAFK-NH2 [AP1-Z5b]: the IC50 stood at 2.61 µM in data set [7], 3.12 µM in data set [8] and 1.04 µM in data set [9].
On the same counts, the results for FLFSLIPHAISGLISAFK-NH2 [AP1-Z1] are 9.48 µM, 10.2 µM and 7.22 µM.
